Test results: ChEMBL document CHEMBL4229525, “Anti-angiogenic and anticancer effects of baicalein derivatives based on transgenic zebrafish model” (Bioorg Med Chem, 2018)
The source made the active and inactive calls. No cut-off for these calls is given here.

How the values were obtained:
[1] = test system: HUVEC; experiment: Antiangiogenic activity in HUVEC assessed as inhibition of capillary-like tube formation at 50 uM after 12 hrs by matrigel-based microscopic analysis; assay type: functional; details: Homo sapiens
In short: (§1)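 Growth-factor-reduced Matrigel solidified 120 min at 37 °C; 2×10⁴ HUVECs/well in EGM-2 with compound or 2 μM SU5416, 12 h. Networks imaged at 100× and tube length quantified in four random fields; mean ± SEM, n=3.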

[2] = species: Danio rerio; experiment: Antiangiogenic activity in 48 hrs post fertilized zebra fish embryo harboring fli1:EGFP assessed as inhibition of dorsal long axis blood vessel formation at 50 uM by fluorescence microscopic analysis; assay type: functional
In short: (§2)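 Tg(fli1:EGFP) zebrafish: 20 dechorionated 24 hpf embryos per group in 1 mL embryo water with compound (1, 5, 10, 25, 50, 75, 100, 150, 200 μM), 28.5 °C for 48 h. Embryos anaesthetised in 0.016% tricaine; ISVs imaged by fluorescence microscopy at 72 hpf and scored for vessel defects and overall morphology. SU5416 positive control.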

[3] = species: Danio rerio; experiment: Antiangiogenic activity in 48 hrs post fertilized zebra fish embryo harboring fli1:EGFP assessed as changes in blood vessel formation at late stage embryos by fluorescence microscopic analysis; assay type: functional, organism-based; in short: as §2
[4] = test system: A549; experiment: Induction of apoptosis in human A549 cells assessed as necrotic cells at 4 uM after 48 hrs by Annexin-V-FITC/propidium iodide staining based flow cytometry (reference value: 5.45%); assay type: functional
In short: (§3)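 A549 cells, 2×10⁵/well, were cultured for 24 h at 37 °C, 5% CO₂, then treated 48 h with 1, 4 or 8 μM compound. Staining used annexin V-FITC and PI, 30 min at 25 °C, followed by flow cytometry; Q3 was counted as early apoptotic and Q2 as late apoptotic.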

[5] = species: Danio rerio; experiment: Antiangiogenic activity in 48 hrs post fertilized zebra fish embryo harboring fli1:EGFP assessed as inhibition of intersegmental vessel formation by fluorescence microscopic analysis; assay type: functional, organism-based; in short: as §2
[6] = test system: A549; experiment: Induction of apoptosis in human A549 cells assessed as necrotic cells at 1 uM after 48 hrs by Annexin-V-FITC/propidium iodide staining based flow cytometry (reference value: 5.45%); assay type: functional; in short: as §3
[7] = species: Danio rerio; experiment: Antiangiogenic activity in 48 hrs post fertilized zebra fish embryo harboring fli1:EGFP assessed as inhibition of intersegmental vessel formation at 50 uM by fluorescence microscopic analysis; assay type: functional; in short: as §2
[8] = test system: A549; experiment: Induction of apoptosis in human A549 cells assessed as live cells at 1 uM after 48 hrs by Annexin-V-FITC/propidium iodide staining based flow cytometry (reference value: 75.2%); assay type: functional; in short: as §3
[9] = Toxicity index, ratio of MTC for 24 to 72 hrs post fertilized zebra fish embryo harboring fli1:EGFP to MEC for antiangiogenic activity in 24 to 72 hrs post fertilized zebra fish embryo harboring fli1:EGFP; assay type: organism-based, Danio rerio; details: fli1:EGFP transgenic, zebrafish, in vivo
In short: (§4)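 Dechorionated Tg(fli1:EGFP) embryos at 24 hpf, 20 per group, were kept in 1 mL embryo water with compound at 28.5 °C for a further 48 h. Compound was tested at 1, 5, 10, 25, 50, 75, 100, 150 and 200 μM. At 72 hpf, embryos anaesthetised with 0.016% tricaine had their ISVs imaged by fluorescence microscopy, with SU5416 as positive control. Definitions used: LOEC is anti-angiogenic effect in most larvae; LOTC is lowest toxic concentration; LC100 is total embryo lethality. TI = LOTC/LOEC; AI = LC100/LOEC.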

[10] = test system: A549; experiment: Induction of apoptosis in human A549 cells assessed as early apoptotic cells at 4 uM after 48 hrs by Annexin-V-FITC/propidium iodide staining based flow cytometry (reference value: 15.2%); assay type: functional; in short: as §3
[11] = test system: HUVEC; experiment: Cytotoxicity against HUVEC assessed as inhibition of cell proliferation after 48 hrs by CCK8 assay; assay type: cell-based, Homo sapiens
In short: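 HUVECs were seeded at 3000/well in EGM-2 and allowed 12 h to attach, then exposed 48 h to compound (5–50 μM) or 0.1% DMSO vehicle. Growth was read by CCK-8 absorbance at 450 nm, in triplicate, and IC50 was calculated from the concentration–response data.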

[12] = test system: HUVEC; experiment: Antimigratory activity in HUVEC at 25 uM after 8 hrs by crystal violet staining based Boyden chamber assay relative to control; assay type: functional, Homo sapiens
In short: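 Boyden chamber with 8 μm pores, 8000 HUVECs/well, compound or vehicle in the top chamber, 8 h migration. Non-migrated cells removed by swab; migrated cells fixed in 100% methanol, stained with 0.05% crystal violet and counted manually in four random fields per well. Three replicate wells; % inhibition relative to control set at 100%; mean ± SEM, n=3.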

[13] = species: Danio rerio; experiment: Antiangiogenic activity in 24 to 72 hrs post fertilized zebra fish embryo harboring fli1:EGFP after 48 hrs by fluorescence microscopic analysis; assay type: functional; in short: as §2
[14] = test system: A549; experiment: Induction of apoptosis in human A549 cells assessed as late apoptotic cells at 4 uM after 48 hrs by Annexin-V-FITC/propidium iodide staining based flow cytometry (reference value: 4.05%); assay type: functional; in short: as §3
[15] = test system: HUVEC; experiment: Antiangiogenic activity in HUVEC assessed as inhibition of capillary-like tube formation at 25 uM after 12 hrs by matrigel-based microscopic analysis; assay type: functional; details: Homo sapiens; in short: as §1
[16] = species: Danio rerio; experiment: Toxicity in 24 to 72 hrs post fertilized zebra fish embryo harboring fli1:EGFP; assay type: organism-based; details: zebrafish, in vivo; in short: as §4
[17] = test system: A549; experiment: Induction of apoptosis in human A549 cells assessed as early apoptotic cells at 1 uM after 48 hrs by Annexin-V-FITC/propidium iodide staining based flow cytometry (reference value: 15.2%); assay type: functional; in short: as §3
[18] = test system: A549; experiment: Induction of apoptosis in human A549 cells assessed as live cells at 8 uM after 48 hrs by Annexin-V-FITC/propidium iodide staining based flow cytometry (reference value: 75.2%); assay type: functional; in short: as §3
[19] = test system: A549; experiment: Induction of apoptosis in human A549 cells assessed as necrotic cells at 8 uM after 48 hrs by Annexin-V-FITC/propidium iodide staining based flow cytometry (reference value: 5.45%); assay type: functional; in short: as §3
[20] = test system: L929; experiment: Cytotoxicity against mouse L929 cells after 48 hrs by MTT assay; assay type: functional, cell-based; details: L929, 48 h
In short: (§5)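 A549 or L929 fibroblasts seeded at 4×10⁴ cells/mL in DMEM with 10% FBS, 5% horse serum and penicillin/streptomycin, 37 °C, 5% CO₂. After 24 h, compound added for 48 h. MTT read at 570 nm; viability = OD treated/OD untreated ×100%; mean ± SD.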

[21] = test system: HUVEC; experiment: Antiangiogenic activity in HUVEC assessed as inhibition of capillary-like tube formation at 100 uM after 12 hrs by matrigel-based microscopic analysis; assay type: functional; details: Homo sapiens; in short: as §1
[22] = test system: A549; experiment: Induction of apoptosis in human A549 cells assessed as caspase-3 activation at 1 to 8 uM by Ac-DEVD-pNA substrate based assay; assay type: functional, cell-based
In short: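 A549 lysates were spun at 15,000 rpm for 15 min at 4 °C. Then 110 µg protein was mixed with reaction buffer and Ac-DEVD-pNA substrate (2 mM stock) and incubated 3 h at 37 °C. Caspase-3 activity was measured as released pNA at 405 nm.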

[23] = test system: A549; experiment: Induction of apoptosis in human A549 cells assessed as late apoptotic cells at 8 uM after 48 hrs by Annexin-V-FITC/propidium iodide staining based flow cytometry (reference value: 4.05%); assay type: functional; in short: as §3
[24] = test system: A549; experiment: Induction of apoptosis in human A549 cells assessed as late apoptotic cells at 1 uM after 48 hrs by Annexin-V-FITC/propidium iodide staining based flow cytometry (reference value: 4.05%); assay type: functional; in short: as §3
[25] = species: Danio rerio; experiment: Toxicity in 48 hrs post fertilized zebra fish embryo harboring fli1:EGFP assessed as morphological changes at 5 to 50 uM; assay type: organism-based; details: zebrafish, in vivo; in short: as §2
[26] = test system: A549; experiment: Antiproliferative activity against human A549 cells after 48 hrs by MTT assay; assay type: functional, cell-based; details: A549, 48 h; in short: as §5
[27] = test system: A549; experiment: Induction of apoptosis in human A549 cells assessed as live cells at 4 uM after 48 hrs by Annexin-V-FITC/propidium iodide staining based flow cytometry (reference value: 75.2%); assay type: functional; in short: as §3
[28] = test system: HUVEC; experiment: Antiangiogenic activity in HUVEC assessed as inhibition of capillary-like tube formation after 12 hrs by matrigel-based microscopic analysis; assay type: functional, cell-based; details: Homo sapiens; in short: as §1
[29] = Antiangiogenic index, ratio of LC100 for 24 to 72 hrs post fertilized zebra fish embryo harboring fli1:EGFP to MEC for antiangiogenic activity in 24 to 72 hrs post fertilized zebra fish embryo harboring fli1:EGFP; assay type: toxicity, organism-based, Danio rerio; details: fli1:EGFP transgenic, zebrafish, in vivo; in short: as §4
[30] = test system: A549; experiment: Induction of apoptosis in human A549 cells assessed as early apoptotic cells at 8 uM after 48 hrs by Annexin-V-FITC/propidium iodide staining based flow cytometry (reference value: 15.2%); assay type: functional; in short: as §3

SMILES: O=C(COc1c(OCc2ccccc2)cc2oc(-c3ccccc3)cc(=O)c2c1O)N1CCNCC1
- inhibition at 50 µM [1]: 54.2%
- inhibition (INH) [2]: 100%
- Activity [3]: inactive
- Activity [4]: 5.4%
- inhibition [5]: Dose-dependent effect
- Activity [6]: 7.92%
- inhibition (INH) [7]: 100%
- Activity [8]: 36.2%
- selectivity ratio [9]: 5
- Activity [10]: 36.3%
- IC50 ([11]; Homo sapiens, HUVEC): 57.1 µM
- inhibition (INH) ([11]; human, huvec): Dose-dependent effect
- Activity [12]: <=50%
- MEC [13]: 5 µM
- Activity [14]: 36%
- inhibition at 25 µM [15]: 24.9%
- LC100 [16]: 100 µM
- MTC [16]: 25 µM
- Activity [17]: 32.9%
- Activity [18]: 10.2%
- Activity [19]: 2.15%
- IC50 [20]: 19.1 µM
- inhibition at 100 µM [21]: 72.6%
- Activity [22]: Active
- Activity [23]: 62.1%
- Activity [24]: 23%
- Activity [25]: Non-Toxic
- IC50 [26]: 4.73 µM
- Activity [27]: 22.4%
- inhibition [28]: Dose-dependent effect
- selectivity ratio [29]: 20
- Activity [30]: 22.5%

SMILES: O=c1cc(-c2ccccc2)oc2cc(O)c(OCCCCCO)c(O)c12
- selectivity ratio [9]: 1
- MEC [13]: 1 µM
- LC100 [16]: 5 µM
- MTC [16]: 1 µM
- selectivity ratio [29]: 5

SMILES: O=c1cc(-c2ccccc2)oc2cc(O)c(O)c(O)c12 [BAICALEIN]
- selectivity ratio [9]: 1
- MEC [13]: 0.5 µM
- LC100 [16]: 1 µM
- MTC [16]: 0.5 µM
- selectivity ratio [29]: 2

SMILES: O=C(COc1c(OCc2ccccc2)cc2oc(-c3ccccc3)cc(=O)c2c1O)N1CCC(O)CC1
- selectivity ratio [9]: 1
- MEC [13]: 25 µM
- LC100 [16]: 100 µM
- MTC [16]: 25 µM
- selectivity ratio [29]: 4

SMILES: O=C(COc1c(O)cc2oc(-c3ccccc3)cc(=O)c2c1O)N1CCNCC1
- selectivity ratio [9]: 1.5
- MEC [13]: 10 µM
- LC100 [16]: 50 µM
- MTC [16]: 15 µM
- selectivity ratio [29]: 5

SMILES: CC(C)=CCOc1cc2oc(-c3ccccc3)cc(=O)c2c(O)c1O
- selectivity ratio [9]: 1
- MEC [13]: 50 µM
- LC100 [16]: 100 µM
- MTC [16]: 50 µM
- selectivity ratio [29]: 2

SMILES: O=C(COc1c(O)cc2oc(-c3ccccc3)cc(=O)c2c1O)NCCO
- selectivity ratio [9]: 1
- MEC [13]: 200 µM
- LC100 [16]: 200 µM
- MTC [16]: 200 µM
- selectivity ratio [29]: 1
